Assay results reported in ChEMBL document CHEMBL4130487, “A pentanoic acid derivative targeting matrix metalloproteinase-2 (MMP-2) induces apoptosis in a chronic myeloid leukemia cell line” (Eur J Med Chem, 2017).

Tests used:
MDA-MB-231 = assay: Cytotoxicity against human MDA-MB-231 cells assessed as reduction in cell viability after 48 hrs by MTT assay; type: functional, cell-based; settings: MDA-MB-231, 48 h
Procedure, shortened: (§1)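 A549, MDA-MB-231, K562, U937 and PBMC (PBMC from healthy donors) seeded at 1×10^3 cells/well and left 24 h, then exposed to compounds for 48 h at 37 °C, 5% CO2. Adherent lines were grown in DMEM, the others in RPMI-1640 with 10% heat-inactivated FBS. MTT read-out; viability expressed as % of untreated control. IC50 taken as the concentration giving 50% viability loss.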

[1] = molecular target: Matrix metalloproteinase-14 (Homo sapiens, UniProt P50281); assay: Inhibition of recombinant human MMP14 (Tyr112 to Arg298 residues) expressed in Escherichia coli using Ac-Pro-Leu-Gly-S-Leu-Leu-Gly-OEt as substrate after 1 hr measured at 1 min time interval for 30 mins by microplate photometric method
Procedure, shortened: (§2)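 Commercial MMP kits; compound preincubated with enzyme before chromogenic substrate was added. Reactions at 37 °C for 1 h, with at least six inhibitor concentrations in triplicate. Absorbance at 410 nm read every 1 min for 30 min. NNGH used as reference inhibitor. IC50 taken from semi-logarithmic dose-response plots.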

Neutrophil collagenase = Neutrophil collagenase (Homo sapiens, UniProt P22894); assay: Inhibition of recombinant human MMP8 (Phe99 to Gln269 residues) expressed in Escherichia coli using Ac-Pro-Leu-Gly-S-Leu-Leu-Gly-OEt as substrate after 1 hr measured at 1 min time interval for 30 mins by microplate photometric method; procedure, shortened: as §2
Chain of Neutrophil collagenase (P22894 whole entry): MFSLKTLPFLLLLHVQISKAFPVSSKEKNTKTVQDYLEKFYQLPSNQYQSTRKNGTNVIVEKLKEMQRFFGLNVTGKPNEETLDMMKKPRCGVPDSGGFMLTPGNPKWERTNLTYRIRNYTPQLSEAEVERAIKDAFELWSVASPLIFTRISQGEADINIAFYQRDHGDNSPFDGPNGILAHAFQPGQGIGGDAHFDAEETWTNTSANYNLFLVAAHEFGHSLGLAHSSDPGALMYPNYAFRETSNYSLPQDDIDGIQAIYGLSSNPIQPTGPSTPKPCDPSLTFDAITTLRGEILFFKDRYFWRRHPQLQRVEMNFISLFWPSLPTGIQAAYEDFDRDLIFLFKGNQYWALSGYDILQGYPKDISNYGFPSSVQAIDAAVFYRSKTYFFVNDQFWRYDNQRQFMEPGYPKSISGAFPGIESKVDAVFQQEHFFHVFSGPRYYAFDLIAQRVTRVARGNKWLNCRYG

[2] = molecular target: 72 kDa type IV collagenase (Homo sapiens, UniProt P08253); assay: Inhibition of recombinant human MMP2 (Tyr110 to Asp452 residues) using Ac-Pro-Leu-Gly-S-Leu-Leu-Gly-OEt as substrate after 1 hr measured at 1 min time interval for 30 mins by microplate photometric method; procedure, shortened: as §2
Chain of 72 kDa type IV collagenase (P08253 whole entry): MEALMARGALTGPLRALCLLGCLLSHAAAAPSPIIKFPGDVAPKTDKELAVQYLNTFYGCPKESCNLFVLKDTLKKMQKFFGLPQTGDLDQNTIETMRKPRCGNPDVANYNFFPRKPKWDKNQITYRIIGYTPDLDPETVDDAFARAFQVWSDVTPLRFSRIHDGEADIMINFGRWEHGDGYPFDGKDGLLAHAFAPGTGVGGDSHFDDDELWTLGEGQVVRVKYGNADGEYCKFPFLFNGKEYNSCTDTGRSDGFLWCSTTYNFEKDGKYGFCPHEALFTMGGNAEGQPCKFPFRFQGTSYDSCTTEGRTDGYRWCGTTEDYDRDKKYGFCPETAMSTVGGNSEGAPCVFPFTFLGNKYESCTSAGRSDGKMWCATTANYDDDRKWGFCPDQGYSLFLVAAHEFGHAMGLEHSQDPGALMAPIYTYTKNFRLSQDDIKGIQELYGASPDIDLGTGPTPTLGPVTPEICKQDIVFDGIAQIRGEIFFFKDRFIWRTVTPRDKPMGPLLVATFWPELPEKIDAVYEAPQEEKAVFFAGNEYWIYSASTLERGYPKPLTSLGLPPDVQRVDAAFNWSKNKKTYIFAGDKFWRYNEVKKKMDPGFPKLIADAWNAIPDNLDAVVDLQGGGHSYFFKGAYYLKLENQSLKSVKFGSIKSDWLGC

A549 = assay: Cytotoxicity against human A549 cells assessed as reduction in cell viability after 48 hrs by MTT assay; type: functional, cell-based; settings: A549, 48 h; procedure, shortened: as §1
[3] = molecular target: Matrix metalloproteinase-9 (Homo sapiens, UniProt P14780); assay: Inhibition of recombinant human MMP9 (Phe107 to Pro449 residues) expressed in Escherichia coli using Ac-Pro-Leu-Gly-S-Leu-Leu-Gly-OEt as substrate after 1 hr measured at 1 min time interval for 30 mins by microplate photometric method; procedure, shortened: as §2
Chain of Matrix metalloproteinase-9 (P14780 whole entry): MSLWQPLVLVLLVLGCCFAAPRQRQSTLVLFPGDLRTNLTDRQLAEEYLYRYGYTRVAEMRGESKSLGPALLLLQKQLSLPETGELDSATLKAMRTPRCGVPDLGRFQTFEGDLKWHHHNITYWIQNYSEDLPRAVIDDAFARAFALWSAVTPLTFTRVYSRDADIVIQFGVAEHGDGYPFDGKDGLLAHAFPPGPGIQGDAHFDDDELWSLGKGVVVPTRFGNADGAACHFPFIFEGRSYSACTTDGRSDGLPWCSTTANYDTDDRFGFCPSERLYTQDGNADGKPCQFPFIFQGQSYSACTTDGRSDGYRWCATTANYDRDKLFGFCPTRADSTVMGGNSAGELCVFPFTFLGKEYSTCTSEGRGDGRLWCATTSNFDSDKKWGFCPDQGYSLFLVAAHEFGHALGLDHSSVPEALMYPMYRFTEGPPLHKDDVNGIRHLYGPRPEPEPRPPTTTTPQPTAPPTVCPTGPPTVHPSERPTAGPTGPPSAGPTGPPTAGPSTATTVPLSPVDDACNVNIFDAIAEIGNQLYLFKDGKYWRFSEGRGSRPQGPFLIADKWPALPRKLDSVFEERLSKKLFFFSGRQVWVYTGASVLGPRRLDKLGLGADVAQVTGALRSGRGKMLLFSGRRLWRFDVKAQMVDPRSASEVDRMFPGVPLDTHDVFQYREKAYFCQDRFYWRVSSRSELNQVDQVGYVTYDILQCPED

[4] = molecular target: MMP-2/MMP-9 (Homo sapiens) (UniProt P08253+P14780); assay: Selectivity ratio of IC50 for recombinant human MMP9 (Phe107 to Pro449 residues) expressed in Escherichia coli to IC50 for recombinant human MMP2 (Tyr110 to Asp452 residues)
K562 = assay: Cytotoxicity against human K562 cells assessed as reduction in cell viability after 48 hrs by MTT assay; type: functional, cell-based; settings: K562, 48 h; procedure, shortened: as §1
U-937 = assay: Cytotoxicity against human U937 cells assessed as reduction in cell viability after 48 hrs by MTT assay; type: functional, cell-based; settings: U-937, 48 h; procedure, shortened: as §1
PBMC = assay: Cytotoxicity against human PBMC assessed as reduction in cell viability after 48 hrs by MTT assay; type: cell-based; procedure, shortened: as §1
[5] = molecular target: Macrophage metalloelastase (Homo sapiens, UniProt P39900); assay: Inhibition of recombinant human MMP12 (Phe99 to Leu271 residues) expressed in Escherichia coli using Ac-Pro-Leu-Gly-S-Leu-Leu-Gly-OEt as substrate after 1 hr measured at 1 min time interval for 30 mins by microplate photometric method; procedure, shortened: as §2
Chain of Macrophage metalloelastase (P39900 whole entry): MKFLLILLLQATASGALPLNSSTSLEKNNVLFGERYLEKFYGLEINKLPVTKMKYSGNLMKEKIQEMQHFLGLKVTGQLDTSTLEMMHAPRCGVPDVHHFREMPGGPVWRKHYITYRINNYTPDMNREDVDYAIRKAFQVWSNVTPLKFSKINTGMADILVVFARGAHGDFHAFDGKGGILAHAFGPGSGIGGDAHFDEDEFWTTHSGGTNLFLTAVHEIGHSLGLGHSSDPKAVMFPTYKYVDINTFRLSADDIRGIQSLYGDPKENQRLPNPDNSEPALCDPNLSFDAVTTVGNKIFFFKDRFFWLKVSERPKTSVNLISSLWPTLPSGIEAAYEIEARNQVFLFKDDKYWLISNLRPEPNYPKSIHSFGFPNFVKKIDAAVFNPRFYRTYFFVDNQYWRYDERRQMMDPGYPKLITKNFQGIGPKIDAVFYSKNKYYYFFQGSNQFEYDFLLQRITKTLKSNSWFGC

Interstitial collagenase = molecular target: T1, Interstitial collagenase (Homo sapiens, UniProt P03956); assay: Inhibition of recombinant human MMP1 (Phe100 to Gln268 residues) using Ac-Pro-Leu-Gly-S-Leu-Leu-Gly-OEt as substrate after 1 hr measured at 1 min time interval for 30 mins by microplate photometric method; procedure, shortened: as §2
T1 sequence (P03956 whole entry): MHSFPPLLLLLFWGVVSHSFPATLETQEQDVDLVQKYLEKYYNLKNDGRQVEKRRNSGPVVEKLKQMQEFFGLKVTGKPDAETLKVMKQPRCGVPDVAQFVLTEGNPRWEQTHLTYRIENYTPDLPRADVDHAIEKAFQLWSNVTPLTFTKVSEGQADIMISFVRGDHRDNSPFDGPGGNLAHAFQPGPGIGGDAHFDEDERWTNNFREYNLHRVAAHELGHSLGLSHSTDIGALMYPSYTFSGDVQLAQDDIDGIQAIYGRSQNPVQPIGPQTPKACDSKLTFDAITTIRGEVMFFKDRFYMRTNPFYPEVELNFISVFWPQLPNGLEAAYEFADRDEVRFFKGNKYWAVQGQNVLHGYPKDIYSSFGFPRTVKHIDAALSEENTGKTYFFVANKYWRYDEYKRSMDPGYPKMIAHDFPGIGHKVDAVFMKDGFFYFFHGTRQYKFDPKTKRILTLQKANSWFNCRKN

IC50 [1] [µM]	IC50 (Neutrophil collagenase) [µM]	IC50 [2] [µM]	IC50 [3] [µM]	Ratio IC50 [4]	IC50 [5] [µM]	IC50 (Interstitial collagenase) [µM]	Compound	IC50 (MDA-MB-231) [µM]	IC50 (A549) [µM]	IC50 (K562) [µM]	IC50 (U-937) [µM]	IC50 (PBMC) [µM]
> 500	401	2.85	7.5	2.63	> 500	> 500	CNC(=O)CC[C@H](NS(=O)(=O)c1ccc([N+](=O)[O-])cc1)C(=O)O	> 500	> 500	> 500	> 500	> 1000
301	> 500	2.12	5.97	2.82	493	> 500	CC(C)NC(=O)CC[C@H](NS(=O)(=O)c1ccc([N+](=O)[O-])cc1)C(=O)O	> 500	> 500	19.8	95.1	> 1000
87.1	298	5.34	4.8	–	109	> 500	CCNC(=O)CC[C@H](NS(=O)(=O)c1ccc([N+](=O)[O-])cc1)C(=O)O	> 500	221	> 500	89.4	> 1000
76.3	199	1.65	7	4.24	100	> 500	NC(=O)CC[C@H](NS(=O)(=O)c1ccc([N+](=O)[O-])cc1)C(=O)O	> 500	> 500	> 500	> 500	> 1000

The next lines start with the compound.

Compound	IC50 [1] [µM]	IC50 (Neutrophil collagenase) [µM]	IC50 [2] [µM]	IC50 [3] [µM]	Ratio IC50 [4]	IC50 [5] [µM]	IC50 (Interstitial collagenase) [µM]	IC50 (MDA-MB-231) [µM]	IC50 (A549) [µM]	IC50 (K562) [µM]	IC50 (U-937) [µM]	IC50 (PBMC) [µM]
CC(C)CNC(=O)CC[C@H](NS(=O)(=O)c1ccc([N+](=O)[O-])cc1)C(=O)O	309	483	8.52	5.14	–	> 500	> 500	> 500	> 500	42.5	93.8	> 1000
CCCCNC(=O)CC[C@H](NS(=O)(=O)c1ccc([N+](=O)[O-])cc1)C(=O)O	111	346	4.07	6.36	–	198	> 500	> 500	276	19.7	94	> 1000
O=C(CC[C@H](NS(=O)(=O)c1ccc([N+](=O)[O-])cc1)C(=O)O)NCc1ccccc1	109	173	0.21	6.37	> 25	95.2	> 500	175	343	23.4	102	> 1000
